Reference: ChEMBL document CHEMBL1127469, “Decapeptide agonists of human C5a: the relationship between conformation and spasmogenic and platelet aggregatory activities” (J Med Chem, 1994)
Bridge positions count the residues as written; N and C are the ends. Peptide text beside a SMILES is read from it.

Experiments:
[1] = organism: Cavia porcellus; assay: Platelet aggregation in guinea pig; format: functional
Procedure, shortened: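 Platelet-rich plasma from arterial blood of anesthetized male Hartley guinea pigs, diluted to 3 × 10^8 platelets/mL in 0.39% sodium citrate. Peptides are serially diluted 1.5-fold and shaken with plasma and a 3 mm glass bead at 100 rpm, 5 min, 37 °C. Aggregation is scored visually at 40×. The threshold is the greatest dilution giving visible aggregation. At least three independent duplicate runs; C5a and C3a serve as standards.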

[2] = organism: Cavia porcellus; assay: Effective dose required for smooth muscle contraction in guinea pig ileum; format: functional; conditions: Muscle tissue
Procedure, shortened: (§1)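 Isometric contraction of tissue strips in 2 mL organ baths of Krebs-Ringers solution, 37 °C, pH 7.4, gassed with 95% O2/5% CO2, equilibrated 1 h. Tachyphylaxis prevents cumulative curves, so each strip gets one peptide concentration, then histamine 10 μM. Response is taken as % of the histamine maximum. EC50 comes from probit analysis, reported as pD2 (-log EC50, M), mean ± SE.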

[3] = organism: Homo sapiens; assay: Effective dose required for smooth muscle contraction in human fetal artery; format: functional; conditions: Muscle tissue; procedure, shortened: as §1
[4] = molecular target: T1, C5a anaphylatoxin chemotactic receptor 1 (Homo sapiens) (UniProt P21730); assay: Pharmacological activity against C5a receptor in human fetal artery; procedure, shortened: as §1
T1 sequence (whole entry): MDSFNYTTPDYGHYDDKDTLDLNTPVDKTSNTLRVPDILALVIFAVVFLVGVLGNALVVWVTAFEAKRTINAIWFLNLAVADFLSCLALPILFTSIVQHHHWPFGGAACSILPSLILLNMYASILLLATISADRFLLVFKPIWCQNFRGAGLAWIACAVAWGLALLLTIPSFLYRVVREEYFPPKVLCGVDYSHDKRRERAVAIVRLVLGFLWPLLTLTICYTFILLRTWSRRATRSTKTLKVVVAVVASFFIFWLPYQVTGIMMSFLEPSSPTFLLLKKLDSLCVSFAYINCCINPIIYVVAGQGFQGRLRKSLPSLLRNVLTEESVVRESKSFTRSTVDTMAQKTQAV

[5] = molecular target: T2, C5a anaphylatoxin chemotactic receptor 1 (Cavia porcellus) (UniProt O70129); assay: Pharmacological activity against C5a receptor in guinea pig ileum; format: tissue-based; procedure, shortened: as §1
T2 sequence (whole entry): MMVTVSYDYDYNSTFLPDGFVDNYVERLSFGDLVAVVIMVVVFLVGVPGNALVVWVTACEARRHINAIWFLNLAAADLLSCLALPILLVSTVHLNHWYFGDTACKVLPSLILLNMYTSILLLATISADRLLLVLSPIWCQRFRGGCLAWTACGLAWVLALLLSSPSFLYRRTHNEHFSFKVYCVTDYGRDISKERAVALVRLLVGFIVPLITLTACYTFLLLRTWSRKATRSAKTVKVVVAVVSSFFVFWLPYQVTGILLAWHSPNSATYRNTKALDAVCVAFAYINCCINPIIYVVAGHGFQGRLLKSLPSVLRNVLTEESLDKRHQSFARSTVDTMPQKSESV

[6] = organism: Cavia porcellus; assay: Effective dose required for smooth muscle contraction in Guinea pig lung parenchyma; format: functional; procedure, shortened: as §1
[7] = test system: C5a anaphylatoxin chemotactic receptor 1 (Cavia porcellus); assay: Tested for pharmacological activity against C5a receptor in Guinea pig lung parenchyma

| Compound | EC50 [2] [µM] | EC50 [3] [µM] | EC50 [6] [µM] | Platelet aggregation [1] [µM] | pD2 [4] | pD2 [5] | pD2 [7] |
| --- | --- | --- | --- | --- | --- | --- | --- |
| CSCC[C@H](NC(=O)CNC(=O)[C@H](CCCCN)NC(=O)[C@H](Cc1ccccc1)NC(=O)[C@H](CO)NC(=O)[C@@H](N)Cc1ccc(O)cc1)C(=O)N[C@@H](CC(C)C)C(=O)N[C@@H](CC(C)C)C(=O)NCC(=O)N[C@H](CCCN=C(N)N)C(=O)O |  | 40 |  |  | 4.43 |  |  |
| H-ISFKDMQLGR-OH |  |  |  | 86.3 |  |  |  |
| H-YSFKGMPLGR-OH |  | 0.59 |  | 6.3 | 6.23 |  |  |
| CC(C)C[C@@H]1NC(=O)[C@@H]2CCCN2C(=O)[C@@H](NC(=O)[C@H](CC(=O)O)NC(=O)[C@H](CCCCN)NC(=O)[C@H](Cc2ccccc2)NC(=O)[C@H](CO)NC(=O)[C@@H](N)Cc2ccc(O)cc2)CSSC[C@@H](C(=O)N[C@@H](CCCN=C(N)N)C(=O)O)NC1=O (H-YSFKDCPLCR-OH; disulfide 6-9) |  | 162 |  | >410 | < 4 |  |  |
| C[C@H](NC(=O)[C@@H]1CCCN1C(=O)[C@H](CCS)NC(=O)[C@H](CC(=O)O)NC(=O)[C@H](CCCCN)NC(=O)[C@H](Cc1ccccc1)NC(=O)[C@H](CO)NC(=O)[C@@H](N)Cc1ccc(O)cc1)C(=O)N[C@H](C)C(=O)N[C@@H](CCCN=C(N)N)C(=O)O |  |  |  |  | 4.86 |  |  |
| CSCC[C@H](NC(=O)[C@H](CC(=O)O)NC(=O)[C@H](CCCCN)NC(=O)[C@H](Cc1ccccc1)NC(=O)[C@H](CO)NC(=O)[C@@H](N)Cc1ccc(O)cc1)C(=O)N1CCC[C@H]1C(=O)N[C@@H](C)C(=O)NCC(=O)N[C@@H](CCCN=C(N)N)C(=O)O |  | > 1000 |  | 101 | < 3 |  |  |
| CSCC[C@H](NC(=O)[C@H](CC(=O)O)NC(=O)[C@H](CCCCN)NC(=O)[C@H](Cc1ccccc1)NC(=O)[C@H](CO)NC(=O)[C@@H](N)Cc1ccc(O)cc1)C(=O)N[C@@H](CCC(N)=O)C(=O)N[C@@H](CC(C)C)C(=O)N[C@@H](C)C(=O)N[C@@H](CCCN=C(N)N)C(=O)O |  | 122 |  | 34 | 4.04 |  |  |
| CC(C)C[C@H](NC(=O)[C@@H]1CCCN1C(=O)[C@H](C)NC(=O)[C@H](CC(=O)O)NC(=O)[C@H](CCCCN)NC(=O)[C@H](Cc1ccccc1)NC(=O)[C@H](CO)NC(=O)[C@@H](N)Cc1ccc(O)cc1)C(=O)NCC(=O)N[C@@H](CCCN=C(N)N)C(=O)O | 26.6 | 1.74 |  | 7.4 | 6.11 | 4.79 |  |
| CSCC[C@H](NC(=O)[C@H](CC(=O)O)NC(=O)[C@H](CCCCN)NC(=O)[C@H](Cc1ccccc1)NC(=O)[C@H](CO)NC(=O)[C@@H](N)Cc1ccc(O)cc1)C(=O)N[C@@H](CCC(N)=O)C(=O)N[C@@H](CC(C)C)C(=O)N1CCC[C@H]1C(=O)N[C@@H](CCCN=C(N)N)C(=O)O |  | > 1000 |  | 225 | < 3 |  |  |

Continued, in another order:

| EC50 [2] [µM] | EC50 [3] [µM] | EC50 [6] [µM] | Compound | Platelet aggregation [1] [µM] | pD2 [4] | pD2 [5] | pD2 [7] |
| --- | --- | --- | --- | --- | --- | --- | --- |
| 344 | 48 |  | H-YSFKDMQPGR-OH | 500 | 4.4 | 3.64 |  |
|  | 26.6 |  | CC(C)C[C@H](NC(=O)[C@@H]1CCCN1C(=O)[C@H](CS)NC(=O)[C@H](CC(=O)O)NC(=O)[C@H](CCCCN)NC(=O)[C@H](Cc1ccccc1)NC(=O)[C@H](CO)NC(=O)[C@@H](N)Cc1ccc(O)cc1)C(=O)N[C@@H](CS)C(=O)N[C@@H](CCCN=C(N)N)C(=O)O (H-YSFKDCPLCR-OH) | 4.1 | 4.67 |  |  |
| 11.5 | 1.13 | 8.1 | CSCC[C@H](NC(=O)[C@H](CC(=O)O)NC(=O)[C@H](CCCCN)NC(=O)[C@H](Cc1ccccc1)NC(=O)[C@H](CO)NC(=O)[C@@H](N)Cc1ccc(O)cc1)C(=O)N1CCC[C@H]1C(=O)N[C@@H](CC(C)C)C(=O)NCC(=O)N[C@@H](CCCN=C(N)N)C(=O)O | 6.3 | 6.18 | 5.14 |  |
|  | 2.04 |  | H-YSFKDCPLGR-OH | 2.3 | 5.79 |  |  |
| 26.8 | 4.9 | 15.1 | CSCC[C@H](NC(=O)CNC(=O)[C@H](CCCCN)NC(=O)[C@H](Cc1ccccc1)NC(=O)[C@H](CO)NC(=O)[C@@H](N)Cc1ccc(O)cc1)C(=O)N[C@@H](CC(C)C)C(=O)N[C@@H](CC(C)C)C(=O)NCC(=O)N[C@@H](CCCN=C(N)N)C(=O)O | 10.5 | 5.34 | 4.61 | 5 |
|  | 12.2 |  | CSCC[C@H](NC(=O)[C@H](CC(=O)O)NC(=O)[C@H](CCCCN)NC(=O)[C@H](Cc1ccccc1)NC(=O)[C@H](CO)NC(=O)[C@@H](N)Cc1ccc(O)cc1)C(=O)N[C@@H](CCC(N)=O)C(=O)N[C@@H](CC(C)C)C(=O)N[C@H](C)C(=O)N[C@@H](CCCN=C(N)N)C(=O)O | 20 | 5.42 |  |  |
|  | 25.1 |  | H-YSFKDMPPGR-OH | 80 | 4.68 |  |  |
| 37.5 | 11.2 | 28.4 | H-YSFKDMQLGR-OH | 22.9 | 5.05 | 4.51 |  |
| 18.1 | 6.6 | 22.1 | H-YSFKGLLLGR-OH | 21 | 5.21 | 4.74 |  |
